Activity calls are given as the source filed them. The calls are words filed in the database; no cut-off is given here.
Key:
Ovis aries [1] = species: Ovis aries; assay: Inhibition of sheep brain dynamin 1 at 400 uM after 30 mins by malachite green method
How it was run: (§1)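 Enzyme was endogenous dynamin I purified from sheep brain. GTPase activity was read by malachite green phosphate detection, with dynamin and lipid levels set for adequate optical response. Inhibition was also scored at single concentrations of 300 or 400 μM.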

[2] = Inhibition of sheep brain dynamin 1 after 30 mins by malachite green method; set-up: species or system Ovis aries; how it was run: as §1
Dynamin-1 = biological target: T1, Dynamin-1 (Rattus norvegicus, UniProt P21575); assay: Inhibition of dynamin 1-mediated synaptic vesicle endocytosis in Sprague-Dawley rat synaptosomes assessed as uptake of FM 4-64 dye after 30 mins by automated acquisition and analysis system; type: subcellular, Brain
T1 sequence (P21575 whole entry): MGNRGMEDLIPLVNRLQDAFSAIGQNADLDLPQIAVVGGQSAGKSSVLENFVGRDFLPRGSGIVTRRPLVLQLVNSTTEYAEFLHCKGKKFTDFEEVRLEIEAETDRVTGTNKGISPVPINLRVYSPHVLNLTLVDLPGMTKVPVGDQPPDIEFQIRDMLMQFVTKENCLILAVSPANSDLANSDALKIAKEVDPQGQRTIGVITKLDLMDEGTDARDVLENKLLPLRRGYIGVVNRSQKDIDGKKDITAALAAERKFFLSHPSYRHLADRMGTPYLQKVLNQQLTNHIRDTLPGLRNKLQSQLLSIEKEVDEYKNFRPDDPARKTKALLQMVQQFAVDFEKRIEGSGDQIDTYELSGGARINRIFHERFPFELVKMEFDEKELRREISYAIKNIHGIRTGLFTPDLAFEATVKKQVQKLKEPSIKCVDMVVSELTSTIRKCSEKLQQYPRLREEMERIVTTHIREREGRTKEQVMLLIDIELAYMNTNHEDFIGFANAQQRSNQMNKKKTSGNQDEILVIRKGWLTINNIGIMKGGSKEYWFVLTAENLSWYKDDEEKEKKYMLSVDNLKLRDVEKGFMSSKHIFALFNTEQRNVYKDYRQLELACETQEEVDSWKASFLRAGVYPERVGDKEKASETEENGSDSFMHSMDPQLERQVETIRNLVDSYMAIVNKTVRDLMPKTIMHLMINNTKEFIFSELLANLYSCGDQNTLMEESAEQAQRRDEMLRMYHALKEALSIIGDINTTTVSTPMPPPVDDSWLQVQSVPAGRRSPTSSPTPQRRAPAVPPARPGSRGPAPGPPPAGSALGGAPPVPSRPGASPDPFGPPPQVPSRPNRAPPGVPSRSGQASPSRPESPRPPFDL
How it was run: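 Rat brain nerve terminals (isolated synaptosomes) used for synaptic vesicle endocytosis. Endocytosis was tracked as change in uptake of the styryl dye FM4-64, an endocytic marker.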

Ovis aries [3] = species: Ovis aries; assay: Competitive inhibition of dynamin 1 from sheep brain at 14 to 19 uM by Lineweaver-Burke plot
How it was run: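 Dynamin I GTPase purified from sheep brain, read by malachite green phosphate release. Michaelis-Menten kinetics with inhibitor at 14, 15, 16, 17, 18 and 19 μM and Mg2+·GTP substrate at 60-200 μM. Double-reciprocal (Lineweaver-Burke) plot of reaction velocity against substrate. Four independent experiments, each in triplicate; mean ± SEM.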

Dynamin-2 [4] = biological target: T2, Dynamin-2 (Homo sapiens, UniProt P50570); assay: Inhibition of recombinant dynamin 2 expressed in Sf9 cells after 30 mins by malachite green method
T2 sequence (P50570 whole entry): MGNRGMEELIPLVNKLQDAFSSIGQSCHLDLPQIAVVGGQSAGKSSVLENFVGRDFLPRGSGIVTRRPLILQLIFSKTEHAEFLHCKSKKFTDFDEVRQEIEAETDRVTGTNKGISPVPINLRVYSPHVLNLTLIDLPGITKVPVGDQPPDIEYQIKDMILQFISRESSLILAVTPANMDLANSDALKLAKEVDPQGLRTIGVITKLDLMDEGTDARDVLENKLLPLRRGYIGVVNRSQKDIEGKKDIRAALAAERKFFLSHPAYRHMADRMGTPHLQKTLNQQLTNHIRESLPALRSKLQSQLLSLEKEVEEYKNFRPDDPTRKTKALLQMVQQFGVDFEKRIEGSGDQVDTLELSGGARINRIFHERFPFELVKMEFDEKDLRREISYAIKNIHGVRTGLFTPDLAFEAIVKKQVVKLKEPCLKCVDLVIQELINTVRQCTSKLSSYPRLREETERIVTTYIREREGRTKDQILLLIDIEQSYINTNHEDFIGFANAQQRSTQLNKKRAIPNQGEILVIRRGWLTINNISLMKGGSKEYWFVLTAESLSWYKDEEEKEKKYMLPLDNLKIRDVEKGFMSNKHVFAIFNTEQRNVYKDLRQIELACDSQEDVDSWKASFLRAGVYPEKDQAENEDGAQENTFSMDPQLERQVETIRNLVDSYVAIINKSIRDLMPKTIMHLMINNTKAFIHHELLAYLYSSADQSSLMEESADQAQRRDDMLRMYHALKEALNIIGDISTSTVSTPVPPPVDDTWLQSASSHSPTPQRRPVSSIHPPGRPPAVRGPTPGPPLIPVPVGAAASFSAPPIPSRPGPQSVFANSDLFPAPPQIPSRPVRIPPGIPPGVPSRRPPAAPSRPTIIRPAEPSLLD

Dynamin-2 [5] = biological target: T2, Dynamin-2; assay: Inhibition of dynamin 2-mediated receptor-induced endocytosis in human U2OS cells assessed as uptake of Tf-TxR dye after 30 mins by automated acquisition and analysis system; type: cell-based
Ovis aries [6] = species: Ovis aries; assay: Inhibition of sheep brain dynamin 1 at 300 uM after 30 mins by malachite green method; how it was run: as §1

Which inhibition (Ovis aries [1]) does the source give for O=C(Nc1cc(Cl)ccc1C(=O)O)c1ccc2c(c1)C(=O)N(Cc1ccccc1)C2=O here?
Its inhibition is “inactive”.

With Cc1cccc(C)c1N1C(=O)c2ccc(C(=O)Nc3cc(Cl)ccc3C(=O)O)cc2C1=O as the compound, how does the inhibition (Ovis aries [1]) read?
The inhibition was “inactive”.

Which inhibition (Ovis aries [1]) does the source give for COc1cccc(N2C(=O)c3ccc(C(=O)Nc4cc(Cl)ccc4C(=O)O)cc3C2=O)c1 here?
The inhibition was “inactive”.

With O=C(O)Cc1ccc(N2C(=O)c3ccc(C(=O)Nc4cc(Cl)ccc4C(=O)O)cc3C2=O)cc1 as the compound, how does the IC50 [2] read?
The IC50 was 95.5 µM.

For Nc1cccc(N2C(=O)c3ccc(C(=O)Nc4cc(Cl)ccc4C(=O)O)cc3C2=O)c1, which IC50 [2] is on record?
Its IC50 is 94 µM.

For O=C(Nc1cc(Cl)ccc1C(=O)O)c1ccc2c(c1)C(=O)N(c1ccccc1-c1ccccc1)C2=O, which IC50 [2] is on record?
The IC50 was > 400 µM.

And the inhibition (Ovis aries [1])?
Its inhibition is 40%.

Which IC50 [2] does the source give for O=C(Nc1cc(Cl)ccc1C(=O)O)c1ccc2c(c1)C(=O)N(c1ccccc1O)C2=O here?
The IC50 was 61 µM.

What about the IC50 (Dynamin-1; read-out: IC50) of the same compound?
The IC50 was 119 µM.

Which IC50 [2] does the source give for O=C(Nc1cc(Cl)ccc1C(=O)O)c1ccc2c(c1)C(=O)N(c1cccc(CO)c1)C2=O here?
The IC50 was 111 µM.

For O=C(Nc1cc(Cl)ccc1C(=O)O)c1ccc2c(c1)C(=O)N(c1ccc(C(=O)O)c(O)c1)C2=O, which IC50 [2] is on record?
Its IC50 is 267 µM.

With O=C(Nc1cc(Cl)ccc1C(=O)O)c1ccc2c(c1)C(=O)N(CCCCc1ccccc1)C2=O as the compound, how does the inhibition (Ovis aries [1]) read?
The inhibition was “inactive”.

With O=C(Nc1cc(Cl)ccc1C(=O)O)c1ccc2c(c1)C(=O)N(c1cccc(O)c1)C2=O as the compound, how does the inhibition (Ovis aries [1]) read?
Its inhibition is “inactive”.

With O=C(Nc1cc(Cl)ccc1C(=O)O)c1ccc2c(c1)C(=O)N(C1CCCc3ccccc31)C2=O (centres undefined) as the compound, how does the inhibition (Ovis aries [1]) read?
The inhibition was “inactive”.

For O=C(O)CCc1ccc(N2C(=O)c3ccc(C(=O)Nc4cc(Cl)ccc4C(=O)O)cc3C2=O)cc1, which IC50 [2] is on record?
Its IC50 is 104 µM.

With COc1ccc(N2C(=O)c3ccc(C(=O)Nc4cc(Cl)ccc4C(=O)O)cc3C2=O)cc1 as the compound, how does the IC50 [2] read?
Its IC50 is 78 µM.

For CSc1ccc(N2C(=O)c3ccc(C(=O)Nc4cc(Cl)ccc4C(=O)O)cc3C2=O)cc1, which inhibition (Ovis aries [1]) is on record?
The inhibition was “inactive”.

For O=C(Nc1cc(Cl)ccc1C(=O)O)c1ccc2c(c1)C(=O)N(c1ccccc1CO)C2=O, which inhibition (Ovis aries [1]) is on record?
Its inhibition is “inactive”.

What does the source list for O=C(Nc1cc(Cl)ccc1C(=O)O)c1ccc2c(c1)C(=O)N(c1ccc(CO)cc1)C2=O?
IC50 [2]: 4.58 µM; IC50 (Dynamin-1; read-out: IC50): 690 µM

With O=C(Nc1cc(Cl)ccc1C(=O)O)c1ccc2c(c1)C(=O)N(c1cccc3ccccc13)C2=O as the compound, how does the inhibition (Ovis aries [1]) read?
Its inhibition is “inactive”.

With COc1ccc(CN2C(=O)c3ccc(C(=O)Nc4cc(Cl)ccc4C(=O)O)cc3C2=O)cc1 as the compound, how does the inhibition (Ovis aries [1]) read?
Its inhibition is “inactive”.

With O=C(Nc1cc(Cl)ccc1C(=O)O)c1ccc2c(c1)C(=O)N(Cc1cccnc1)C2=O as the compound, how does the IC50 [2] read?
Its IC50 is 84 µM.

Which IC50 [2] does the source give for O=C(O)c1ccc(N2C(=O)c3ccc(C(=O)Nc4cc(Cl)ccc4C(=O)O)cc3C2=O)cc1 here?
The IC50 was 95 µM.

Which Activity (Ovis aries [3]) does the source give for O=C(Nc1cc(Cl)ccc1C(=O)O)c1ccc2c(c1)C(=O)N(c1cccc([N+](=O)[O-])c1)C2=O here?
Its Activity is “Active”.

What about the IC50 [2] of the same compound?
Its IC50 is 17.4 µM.

What about the IC50 (Dynamin-1; read-out: IC50) of the same compound?
The IC50 was 12.9 µM.

Which inhibition (Ovis aries [1]) does the source give for O=C(Nc1cc(Cl)ccc1C(=O)O)c1ccc2c(c1)C(=O)N(CCc1ccccc1)C2=O here?
The inhibition was “inactive”.

Which IC50 [2] does the source give for CC(C)(C)c1ccc(N2C(=O)c3ccc(C(=O)Nc4cc(Cl)ccc4C(=O)O)cc3C2=O)cc1 here?
Its IC50 is 112 µM.

With Nc1ccc(N2C(=O)c3ccc(C(=O)Nc4cc(Cl)ccc4C(=O)O)cc3C2=O)cc1 as the compound, how does the inhibition (Ovis aries [1]) read?
Its inhibition is “inactive”.

With Nc1ccccc1N1C(=O)c2ccc(C(=O)Nc3cc(Cl)ccc3C(=O)O)cc2C1=O as the compound, how does the IC50 [2] read?
The IC50 was 311 µM.

Which inhibition (Ovis aries [1]) does the source give for O=C(Nc1cc(Cl)ccc1C(=O)O)c1ccc2c(c1)C(=O)N(c1ccccc1)C2=O here?
The inhibition was “inactive”.

Which IC50 [2] does the source give for O=C(Nc1cc(Cl)ccc1C(=O)O)c1ccc2c(c1)C(=O)N(c1ccccc1C(=O)O)C2=O here?
Its IC50 is 184 µM.

With O=C(Nc1cc(Cl)ccc1C(=O)O)c1ccc2c(c1)C(=O)N(c1ccc([N+](=O)[O-])cc1)C2=O as the compound, how does the IC50 [2] read?
The IC50 was 16.6 µM.

Which IC50 [2] does the source give for O=C(Nc1cc(Cl)ccc1C(=O)O)c1ccc2c(c1)C(=O)N(c1ccc(O)cc1)C2=O here?
Its IC50 is 39.8 µM.

And the IC50 (Dynamin-2 [4])?
The IC50 was 114 µM.

And the IC50 (Dynamin-2 [5])?
Its IC50 is “Not Active”.

And the IC50 (Dynamin-1)?
The IC50 was “Not Active”.

For CCOC(=O)c1ccc(N2C(=O)c3ccc(C(=O)Nc4cc(Cl)ccc4C(=O)O)cc3C2=O)cc1, which inhibition (Ovis aries [6]) is on record?
The inhibition was 50%.
